This is an account of results in ChEMBL document CHEMBL1134070, “Ring-Constrained (N)-methanocarba nucleosides as adenosine receptor agonists: independent 5'-uronamide and 2'-deoxy modifications” (Bioorg Med Chem Lett, 2001).

Assay [1] concerns the target T1, Adenosine receptor A3 (Homo sapiens, UniProt P0DMS8).
T1 sequence (P0DMS8 whole entry): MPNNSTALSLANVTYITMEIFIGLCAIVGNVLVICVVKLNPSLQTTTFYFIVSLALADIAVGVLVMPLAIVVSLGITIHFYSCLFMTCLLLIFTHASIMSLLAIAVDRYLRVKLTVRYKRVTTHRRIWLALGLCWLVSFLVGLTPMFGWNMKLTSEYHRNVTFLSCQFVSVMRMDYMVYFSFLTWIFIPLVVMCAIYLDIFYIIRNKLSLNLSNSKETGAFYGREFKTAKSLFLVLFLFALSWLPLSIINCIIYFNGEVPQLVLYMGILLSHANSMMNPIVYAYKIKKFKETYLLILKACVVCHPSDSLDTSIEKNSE
Kind of assay: Ability to displace specific radioligand [125I]AB-MECA binding at human Adenosine A3 receptor expressed in CHO cells. It counts as cell-based.

Assay [2] deals with Adenosine receptor A2a (Rattus norvegicus) (UniProt P30543). In words: Displacement of [3H]-CGS- 21680 from Adenosine A2A receptor in rat striatal membranes at 10 uM. The assay is classed as cell membranes. Particulars: Membrane. The procedure, abridged: (§1)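 Rat striatal membranes; percent displacement of specific [3H]CGS 21680 binding at A2A receptors measured at a single 10 μM test concentration.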
Adenosine receptor A2a (Rattus norvegicus), sequence (P30543 whole entry): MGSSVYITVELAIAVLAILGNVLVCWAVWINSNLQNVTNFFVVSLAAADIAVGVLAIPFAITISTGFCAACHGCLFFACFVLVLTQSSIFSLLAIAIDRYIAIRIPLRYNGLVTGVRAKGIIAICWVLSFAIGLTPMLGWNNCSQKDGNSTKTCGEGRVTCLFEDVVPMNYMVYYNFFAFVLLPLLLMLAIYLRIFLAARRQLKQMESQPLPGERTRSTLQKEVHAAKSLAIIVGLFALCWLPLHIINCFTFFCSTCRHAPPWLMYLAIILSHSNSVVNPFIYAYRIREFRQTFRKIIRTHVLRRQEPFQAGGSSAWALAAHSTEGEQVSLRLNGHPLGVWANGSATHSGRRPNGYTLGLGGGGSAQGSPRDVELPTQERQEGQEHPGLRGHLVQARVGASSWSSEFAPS
(In general: Displacement assays read how much labelled ligand stays bound in the presence of the test substance.)

Assay [3] addresses T2, Adenosine receptor A1 (Rattus norvegicus, UniProt P25099).
T2 sequence (P25099 whole entry): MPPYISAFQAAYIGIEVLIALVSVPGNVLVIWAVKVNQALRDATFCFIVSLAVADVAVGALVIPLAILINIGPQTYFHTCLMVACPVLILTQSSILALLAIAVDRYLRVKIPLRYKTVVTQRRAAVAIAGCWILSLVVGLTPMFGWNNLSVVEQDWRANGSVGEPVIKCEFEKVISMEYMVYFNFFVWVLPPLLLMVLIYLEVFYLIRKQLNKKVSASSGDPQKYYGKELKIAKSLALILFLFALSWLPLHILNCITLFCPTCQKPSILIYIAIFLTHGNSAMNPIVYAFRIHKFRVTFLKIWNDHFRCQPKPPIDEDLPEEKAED
In words: Ability to displace specific radioligand [3H]R-PIA binding at Adenosine A1 receptor in rat brain membrane. It counts as cell membranes. The procedure, abridged: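 Rat brain membranes; competition against specific [3H]R-PIA binding at A1 receptors.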

Assay [4] deals with T1, Adenosine receptor A3. In words: Agonist efficacy as effective concentration to stimulate binding of [35S]GTP-gamma-S, by activation of human A3AR receptor. The assay is classed as functional. A general note: Binding of GTPγS marks nucleotide exchange on a G protein.
In assay [5] the target is Adenosine receptor A2a (Rattus norvegicus) (UniProt P30543). In words: Displacement of [3H]-CGS- 21680 from A2A receptors (rA2A) in rat striatal membranes at 10 uM. As to conditions: Membrane. The assay is classed as cell membranes. The procedure, abridged:
as §1

In assay [6] the target is T3, Adenosine receptor A2a (Rattus norvegicus, UniProt P30543). Kind of assay: Ability to displace specific radioligand [3H]-CGS- 21680 binding at A2A receptors (rA2A) in rat brain membrane. The assay is classed as cell membranes. The procedure, abridged:
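Rat striatal membranes; competition against specific [3H]CGS 21680 binding at A2A receptors.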

For assay [7], the target named is T4, Adenosine receptor A1 (Homo sapiens) (UniProt P30542).
T4 sequence (whole entry): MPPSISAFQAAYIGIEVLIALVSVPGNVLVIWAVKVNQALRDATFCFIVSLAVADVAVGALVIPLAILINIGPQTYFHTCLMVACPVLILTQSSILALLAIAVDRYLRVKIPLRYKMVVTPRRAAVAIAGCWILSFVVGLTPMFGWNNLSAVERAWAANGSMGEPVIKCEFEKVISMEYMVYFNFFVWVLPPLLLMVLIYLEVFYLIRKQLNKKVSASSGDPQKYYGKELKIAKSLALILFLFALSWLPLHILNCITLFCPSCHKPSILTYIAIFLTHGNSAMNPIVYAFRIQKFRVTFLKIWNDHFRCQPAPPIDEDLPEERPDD
In words: Efficacy to stimulate binding of [35S]GTP-gamma-S, at human Adenosine A1 receptor. The assay is classed as functional. The procedure, abridged: (§2)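 Functional agonist assay: stimulation of [35S]GTP-γ-S binding following activation of the human A1 receptor. EC50 and percent efficacy reported as mean±value.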

Assay [8] has as its target T5, Adenosine receptor A1 (Homo sapiens, UniProt P30542).
T5 sequence (P30542 whole entry): T4 sequence (whole entry)
Kind of assay: Agonist efficacy as effective concentration to stimulate binding of [35S]GTP-gamma-S, at human Adenosine A1 receptor. The assay is classed as functional. The procedure, abridged:
as §2

Assay [9] concerns the target Adenosine receptor A2a (Rattus norvegicus) (UniProt P30543). Kind of assay: Displacement of [3H]-CGS- 21680 from A2A receptors (rA2A) in rat striatal membranes at 100 uM. It counts as cell membranes. Particulars: Membrane. The procedure, abridged: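 Rat striatal membranes; percent displacement of specific [3H]CGS 21680 binding at A2A receptors measured at a single 100 μM test concentration.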

Assay [10] concerns the target T3, Adenosine receptor A2a. In words: Displacement of [3H]-CGS- 21680 from Adenosine A2A receptor in rat brain membrane. It counts as cell membranes.
In assay [11] the target is T5, Adenosine receptor A1. Kind of assay: Agonist efficacy as effective concentration to stimulate binding of [35S]GTP-gamma-S, at human A1 adenosine receptor. It counts as functional. The procedure, abridged: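 Functional agonist assay measuring agonist-stimulated [35S]GTP-γ-S binding through activation of the human A1AR. Potency was reported as EC50 together with percent efficacy, each as mean ± error.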

T3 sequence (P30543 whole entry): as the sequence (P30543 whole entry) above

For orientation: Ki means the dissociation constant of the complex between target and ligand, obtained from inhibition or displacement. Lower therefore signals a stronger hold on the target. For `CNc1nc(Cl)nc2c1ncn2[C@H]1[C@H](O)[C@H](O)[C@]2(CO)C[C@H]12`, the Ki stood at 22.5 nM in assay [1] and 884 nM in [3]. In [2], the Displacement is less than 10%.
What is called EC50 is the concentration giving half of the maximal effect. A lower EC50 goes with a more potent agent. As for `CNC(=O)[C@@]12C[C@@H]1[C@@H](n1cnc3c(NC)nc(Cl)nc31)[C@H](O)[C@@H]2O`, the Ki in [1] is 6.19 nM; in assay [3] it was 805 nM. The compound also gave an EC50 in [4] of 25.5 nM. The compound also showed a Displacement in [5] of less than 10%.
Take `OC[C@@]12C[C@@H]1[C@@H](n1cnc3c(NCc4cccc(I)c4)nc(Cl)nc31)C[C@@H]2O`: the inhibitory constant (Ki) in assay [1] is 912 nM; in assay [6] it was 25400 nM; in assay [3] it was 8730 nM.
The compound `CNc1ncnc2c1ncn2[C@H]1[C@H](O)[C@H](O)[C@]2(CO)C[C@H]12` had a Displacement in assay [2] of less than 10%.
On to `OC[C@@]12C[C@@H]1[C@@H](n1cnc3c(NC4CCCC4)nc(Cl)nc31)C[C@@H]2O`, for which the Efficacy in [7] worked out at 40%. Besides, in assay [8], a half-maximal response (EC50) required 2280 nM. Also, the Displacement in [9] is 45%.
With `Nc1nc(Cl)nc2c1ncn2[C@H]1[C@H](O)[C@H](O)[C@]2(CO)C[C@H]12`, the Ki in [1] turned out to be 84.7 nM; in assay [3], 273 nM.
Take `CCNC(=O)[C@@]12C[C@@H]1[C@@H](n1cnc3c(N)ncnc31)[C@H](O)[C@@H]2O`: the Ki in [10] stood at 100 nM.
Take `OC[C@@]12C[C@@H]1[C@@H](n1cnc3c(NC4CCCC4)ncnc31)C[C@@H]2O`: the Ki in assay [1] amounted to 2880 nM; in assay [3], 5110 nM. Besides, the Efficacy in assay [7] came out at 30%. Also, the EC50 in [11] worked out at 2890 nM. For the same compound, the Displacement in assay [9] was 15%.
Turning to `CNC(=O)[C@@]12C[C@@H]1[C@@H](n1cnc3c(NCc4cccc(I)c4)ncnc31)[C@H](O)[C@@H]2O`, the results for the Ki in assay [1], in assay [6] and in assay [3] were 2.39 nM, 548 nM and 52.7 nM, respectively. The EC50 in assay [4] is 6.8 nM.
In the case of `CNC(=O)[C@@]12C[C@@H]1[C@@H](n1cnc3c(NCc4cccc(I)c4)nc(Cl)nc31)[C@H](O)[C@@H]2O`, the Ki in assay [6] came to 1660 nM; in [3] it was 83.9 nM.
